Data published in ChEMBL document CHEMBL4145673, “Glucopyranosylbianthrones from the Algerian Asphodelus tenuifolius: Structural Insights and Biological Evaluation on Melanoma Cancer Cells” (J Nat Prod, 2018).
Blank lines part the entries; values can stand above or below the molecule they belong to. Activity calls are given as the source filed them. No cut-off for these calls is given here.

Tests used:
A-375 [1] = assay: Antiproliferative activity against human A375 cells measured after 48 hrs by MTT assay; format: functional, cell-based
In short: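 A375 melanoma cells grown in DMEM with 10% FBS, 2 mM L-glutamine, penicillin/streptomycin at 37 °C, 5% CO2, subcultured every 2 days; seeded 1 × 10^4/well in triplicate, exposed 48 h to 5−50 μM (DMSO stock diluted into medium; vehicle control 0.1% v/v DMSO). MTT conversion read-out; IC50 from viability dose−response curves versus DMSO-treated control.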

A-375 [2] = assay: Induction of apoptosis in human A375 cells assessed as increase in hypodiploid nuclei at 20 to 40 uM measured after 48 hrs by propidium iodide staining based flow cytometry relative to control; format: functional
In short: (§1)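 A375 cells exposed 48 h (text gives 20, 30, 40 μM; methods give 10, 20, 40 μM), harvested, washed in cold PBS, stained 30 min at 4 °C in hypotonic PI buffer (0.1% sodium citrate, 0.1% Triton X-100, 25 μg/mL PI, 10 μg/mL RNase A). Flow cytometry for G0/G1, S, G2/M distribution and hypodiploid nuclei; means ± SD, triplicate determinations; two-way ANOVA with Bonferroni.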

A-375 [3] = assay: Cell cycle arrest in human A375 cells assessed as increase in accumulation at S-phase at 20 to 40 uM measured after 48 hrs by propidium iodide staining based flow cytometry; format: functional; in short: as §1
A-375 [4] = assay: Cell cycle arrest in human A375 cells assessed as decrease in accumulation at G1-phase at 20 to 40 uM measured after 48 hrs by propidium iodide staining based flow cytometry; format: functional; in short: as §1
A-375 [5] = assay: Cell cycle arrest in human A375 cells measured after 48 hrs by propidium iodide staining based flow cytometry; format: functional; in short: as §1
A-375 [6] = assay: Cell cycle arrest in human A375 cells assessed as increase in accumulation at G2/M-phase at 20 to 40 uM measured after 48 hrs by propidium iodide staining based flow cytometry; format: functional; in short: as §1
A-375 [7] = assay: Cell cycle arrest in human A375 cells assessed as decrease in accumulation at S-phase at 20 to 40 uM measured after 48 hrs by propidium iodide staining based flow cytometry; format: functional; in short: as §1

IC50 (A-375 [1]; a-375): 23.2 µM
SMILES: Cc1cc(O)c2c(c1)[C@](O)(C1O[C@H](CO)[C@@H](O)[C@H](O)[C@H]1O)c1ccc(-c3c(C)cc(O)c4c3C(=O)c3cccc(O)c3C4=O)c(O)c1C2=O (atropisomer P) [listing 1 of 2 here]
Activity (A-375 [2]): 12.2%

SMILES: Cc1cc(O)c2c(c1)[C@](O)(C1O[C@H](CO)[C@@H](O)[C@H](O)[C@H]1O)c1ccc(-c3c(C)cc(O)c4c3C(=O)c3cccc(O)c3C4=O)c(O)c1C2=O (single isomer, unassigned; atropisomer M) [listing 1 of 2 here]
Activity (A-375 [1]): Dose-dependent effect
Activity (A-375 [3]): Active
Activity (A-375 [4]): Active
Activity (A-375 [5]): Dose-dependent effect

SMILES: Cc1cc(O)c2c(c1)[C@](O)(C1O[C@H](CO)[C@@H](O)[C@H](O)[C@H]1O)c1ccc(-c3c(C)cc(O)c4c3C(=O)c3cccc(O)c3C4=O)c(O)c1C2=O (atropisomer P) [listing 2 of 2 here]
Activity (A-375 [1]): Dose-dependent effect
Activity (A-375 [6]): Active
Activity (A-375 [7]): Active
Activity (A-375 [4]): Active
Activity (A-375 [5]): Dose-dependent effect

IC50 (A-375 [1]; Homo sapiens, A-375, 48 h): 20.6 µM
SMILES: Cc1cc(O)c2c(c1)[C@](O)(C1O[C@H](CO)[C@@H](O)[C@H](O)[C@H]1O)c1ccc(-c3c(C)cc(O)c4c3C(=O)c3cccc(O)c3C4=O)c(O)c1C2=O (single isomer, unassigned; atropisomer M) [listing 2 of 2 here]
Activity (A-375 [2]): 13.2%
